Reference: ChEMBL document CHEMBL4425163, “Structure elucidation of anti-methicillin resistant Staphylococcus aureus (MRSA) flavonoids from balsam poplar buds” (Bioorg Med Chem, 2016)
≈ marks a conversion by molar mass, not a printed value.

Legend:
[1] = tested on: Staphylococcus aureus; assay: Antibacterial activity against methicillin resistant Staphylococcus aureus clinical isolate 7 incubated […] by microdilution resazurin assay; assay type: functional; settings: Staphylococcus aureus, isolate 7; read-out: MIC
[2] = tested on: Staphylococcus aureus; assay: Antibacterial activity against methicillin resistant Staphylococcus aureus clinical isolate 6 incubated […] by microdilution resazurin assay; assay type: functional; settings: Staphylococcus aureus, isolate 6; read-out: MIC
[3] = tested on: Staphylococcus aureus; assay: Antibacterial activity against methicillin resistant Staphylococcus aureus clinical isolate 10 incubated […] by microdilution resazurin assay; assay type: functional; settings: Staphylococcus aureus, isolate 10; read-out: MIC
[4] = tested on: Staphylococcus aureus; assay: Antibacterial activity against Staphylococcus aureus ATCC 25923 incubated […] by microdilution resazurin assay; assay type: functional
[5] = tested on: Staphylococcus aureus; assay: Antibacterial activity against methicillin resistant Staphylococcus aureus clinical isolate 4 incubated for 7 to 14 days by microdilution resazurin assay
[6] = tested on: Staphylococcus aureus; assay: Antibacterial activity against methicillin resistant Staphylococcus aureus clinical isolate 5 incubated […] by microdilution resazurin assay; assay type: functional; settings: Staphylococcus aureus, isolate 5; read-out: MIC
[7] = Cytotoxicity against human WS1 cells by resazurin reduction assay; assay type: cell-based; settings: Homo sapiens, WS1
Outline: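 WS1 human fibroblast line; resazurin reduction test, slightly modified from an earlier method. Etoposide served as positive control.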

[8] = tested on: Staphylococcus aureus; assay: Antibacterial activity against methicillin resistant Staphylococcus aureus clinical isolate 2 incubated […] by microdilution resazurin assay; assay type: functional; settings: Staphylococcus aureus, isolate 2; read-out: MIC
[9] = tested on: Staphylococcus aureus; assay: Antibacterial activity against methicillin resistant Staphylococcus aureus clinical isolate 3 incubated for 7 to 14 days by microdilution resazurin assay
[10] = tested on: Staphylococcus aureus; assay: Antibacterial activity against methicillin resistant Staphylococcus aureus clinical isolate 1 incubated […] by microdilution resazurin assay; assay type: functional; settings: Staphylococcus aureus, isolate 1; read-out: MIC
[11] = tested on: Staphylococcus aureus; assay: Antibacterial activity against methicillin resistant Staphylococcus aureus clinical isolate 9 incubated […] by microdilution resazurin assay; assay type: functional; settings: Staphylococcus aureus, isolate 9; read-out: MIC
[12] = tested on: Staphylococcus aureus; assay: Antibacterial activity against methicillin resistant Staphylococcus aureus clinical isolate 8 incubated […] by microdilution resazurin assay; assay type: functional; settings: Staphylococcus aureus, isolate 8; read-out: MIC

| SMILES | MIC [1] | MIC [2] | MIC [3] | MIC ([4]; Staphylococcus aureus, ATCC 25923, read-out: MIC) | MIC [5] | MIC [6] | IC50 [7] | MIC [8] | MIC [9] | MIC [10] | MIC [11] | MIC [12] | MIC [4] |
| --- | --- | --- | --- | --- | --- | --- | --- | --- | --- | --- | --- | --- | --- |
| O=C(/C=C/c1ccccc1)OCC(C/C=C/c1ccc(O)cc1)C(c1ccc(O)cc1)c1c(O)cc(O)c(C(=O)CCc2ccccc2)c1O (racemic) | 25 µM (≈ 16.8 µg/mL) | 25 µM (≈ 16.8 µg/mL) | 25 µM (≈ 16.8 µg/mL) | 50 µM (≈ 33.5 µg/mL) | 25 µM (≈ 16.8 µg/mL) | 3 µM (≈ 2.01 µg/mL) | > 10 µM | 25 µM (≈ 16.8 µg/mL) | 13 µM (≈ 8.72 µg/mL) | 25 µM (≈ 16.8 µg/mL) | 25 µM (≈ 16.8 µg/mL) | 25 µM (≈ 16.8 µg/mL) |  |
| O=C(CCc1ccccc1)c1c(O)cc2c(c1O)CC(O)C(c1ccc(O)cc1)O2 (stereo in doubt; (-)-17) | 25 µM (≈ 10.2 µg/mL) | 50 µM (≈ 20.3 µg/mL) | 50 µM (≈ 20.3 µg/mL) |  | 50 µM (≈ 20.3 µg/mL) | 50 µM (≈ 20.3 µg/mL) | > 10 µM | 50 µM (≈ 20.3 µg/mL) | 50 µM (≈ 20.3 µg/mL) | 50 µM (≈ 20.3 µg/mL) | > 50 µM | > 50 µM | 25 µM (≈ 10.2 µg/mL) |
